Laboratory results from ChEMBL document CHEMBL1154546, “Synthesis of 5- and 6-substituted 2-(4-dimethylaminophenyl)-1,3-benzoxazoles and their in vitro and in vivo evaluation as imaging agents for amyloid plaque” (Bioorg Med Chem Lett, 2009).
pKi: −log10 of the molar value. Calls of active or inactive are those of the source.

Biological target: not listed separately
Experiment: Displacement of [3H]BTA1 from amyloid beta (1 to 40) peptide by […]
Settings: not given

Compound | pKi
Cc1ccccc1C(=O)Nc1ccc2oc(-c3ccc(N(C)C)cc3)nc2c1 | 7.72
CN(C)c1ccc(-c2nc3ccc(NC(=O)c4ccccc4)cc3o2)cc1 | 7.59
Cc1cccc(C(=O)Nc2ccc3oc(-c4ccc(N(C)C)cc4)nc3c2)c1 | 7.87
COc1cc(C(=O)Nc2ccc3nc(-c4ccc(N(C)C)cc4)oc3c2)cc(OC)c1OC | 6.20
Cc1ccccc1C(=O)Nc1ccc2nc(-c3ccc(N(C)C)cc3)oc2c1 | 6.95
CN(C)c1ccc(-c2nc3cc(NC(=O)c4ccccc4)ccc3o2)cc1 | 7.92
CN(C)c1ccc(-c2nc3cc(NC(=O)c4ccc(I)cc4)ccc3o2)cc1 | 8.03
COc1cc(C(=O)Nc2ccc3oc(-c4ccc(N(C)C)cc4)nc3c2)cc(OC)c1OC | 6.96
Cc1ccc(C(=O)Nc2ccc3oc(-c4ccc(N(C)C)cc4)nc3c2)cc1 | 7.88

Results, then the molecule that gave them:

pKi | Compound
7.22 | CN(C)c1ccc(-c2nc3ccc(NC(=O)c4ccc(I)cc4)cc3o2)cc1
7.71 | CN(C)c1ccc(-c2nc3ccc(NC(=O)c4ccc5c(c4)OCO5)cc3o2)cc1
7.76 | CN(C)c1ccc(-c2nc3cc(NC(=O)c4ccc5c(c4)OCO5)ccc3o2)cc1
7.50 | Cc1cccc(C(=O)Nc2ccc3nc(-c4ccc(N(C)C)cc4)oc3c2)c1
7.07 | Cc1ccc(C(=O)Nc2ccc3nc(-c4ccc(N(C)C)cc4)oc3c2)cc1

Tested on: Papio anubis
Experiment: In vivo binding affinity to amyloid beta (1 to 40) peptide in ovariectomized baboon by SPECT imaging
Assay type: functional, organism-based
Settings: tested as the 123I-labelled form
Outline: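 Nonhuman primate fasted 18-24 h, immobilized with ketamine (10 mg/kg i.m.) plus glycopyrrolate (10 μg/kg i.m.) 2 h before study, intubated, kept on 2.5% isoflurane, vitals checked every 15 min. 123I tracer (3.2 mCi in 8 mL, ethanol/saline) injected. Continuous brain-dedicated SPECT at 159 keV for 1 h. Reconstruction used ramp plus Butterworth filter (cutoff 0.65 cm-1).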

Compound | Activity
CN(C)c1ccc(-c2nc3cc(NC(=O)c4ccc(I)cc4)ccc3o2)cc1 | inactive
